Values joined by “and” are separate entries in the source; they are usually repeats but may differ in a detail not shown here. Equal values may be shown once.
Experiments:
[1] = organism: Canis familiaris; experiment: In vitro electrophysiological evaluation in canine cardiac ventricular muscle reported as maximum % change for functional refractory period (FRP) at 0.1-100 uM concentration range; design: species or system Canis lupus familiaris, Muscle tissue
[2] = organism: Canis familiaris; experiment: In vitro electrophysiological evaluation in canine cardiac ventricular muscle reported as % change for the functional refractory period (FRP) concentration range of 0.1-100 uM; design: species or system Canis lupus familiaris, Muscle tissue
How it was run: (§1)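 Canine right ventricle and papillary muscle strips in oxygenated Tyrode's solution, fitted with stimulating and recording electrodes. The extra-stimulus conduction-interval method was adapted for in vitro use. FRP and CT were read from a conduction-interval curve before and after various compound concentrations, and expressed as percent change from control. Compounds were taken from 10 mM deionized-water stock into Tyrode's. Each strip was used once as its own control.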

[3] = organism: Canis familiaris; experiment: In vitro electrophysiological evaluation in canine cardiac Purkinje fibres reported as percent change Vmax concentration range of 0.1-100 uM; assay type: functional; details: Canis lupus familiaris; Purkinje fiber
How it was run: (§2)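 Canine cardiac Purkinje fibres, intracellular microelectrode recording, paced at a basic cycle length of 1 s. APD95 and Vmax read simultaneously. Compound: 10 mM stock in deionized water, diluted into Tyrode's solution, tested over the stated concentration range. Each fibre used once as its own control. Result is % change from control, given at 10 µM or as the maximum with its concentration. M = <10% decrease or an increase in Vmax.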

[4] = organism: Canis familiaris; experiment: In vitro electrophysiological evaluation in canine cardiac Purkinje fibres reported as percent change Vmax concentration range of 0.1-100 uM; Minimal (<IO%increase or a decrease in CT); assay type: functional; details: Canis lupus familiaris; Purkinje fiber; how it was run: as §2
[5] = organism: Canis familiaris; experiment: In vitro electrophysiological evaluation in canine cardiac Purkinje fibres reported as percent change Vmax concentration range of 0.1-30 uM; assay type: functional; details: Canis lupus familiaris; Purkinje fiber; how it was run: as §2
[6] = organism: Canis familiaris; experiment: In vitro electrophysiological evaluation in canine cardiac Purkinje fibres reported as percent change Vmax concentration range of 1-100 uM; Minimal (<IO%increase or a decrease in CT; Minimal (<IO%increase or a decrease in CT); assay type: functional; details: Canis lupus familiaris; Purkinje fiber; how it was run: as §2
[7] = organism: Canis familiaris; experiment: In vitro electrophysiological evaluation in canine cardiac ventricular muscle reported as % change for conduction time(CT) at 0.1-100 uM concentration range; Minimal (<IO%increase or a decrease in CT); assay type: functional, Canis lupus familiaris, Muscle tissue
[8] = organism: Canis familiaris; experiment: In vitro electrophysiological evaluation in canine cardiac ventricular muscle reported as maximum % change for conduction time(CT) at 0.1-100 uM concentration range; Minimal (<IO%increase or a decrease in CT); assay type: functional, Canis lupus familiaris, Muscle tissue; how it was run: as §1
[9] = organism: Canis familiaris; experiment: In vitro electrophysiological evaluation in canine cardiac Purkinje fibres reported as maximum percent change Vmax concentration range of 1-100 uM; M = Minimal(<IO%increase or a decrease in CT); assay type: functional; details: Canis lupus familiaris; Purkinje fiber; how it was run: as §2
[10] = organism: Canis familiaris; experiment: In vitro electrophysiological evaluation in canine cardiac Purkinje fibres reported as maximum percent change Vmax concentration range of 0.1-30 uM; assay type: functional; details: Canis lupus familiaris; Purkinje fiber; how it was run: as §2
[11] = organism: Canis familiaris; experiment: In vitro electrophysiological activity in canine cardiac Purkinje fibres given as maximum % change for action potential duration at 0.1-100 uM concentration; assay type: functional, Canis lupus familiaris, Purkinje fiber
How it was run: (§3)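 Canine cardiac Purkinje fibres, intracellular recording at 1 s basic cycle length, over cumulative concentration ranges. Compound 10 mM stock in deionized water diluted into Tyrode's. Each fibre used once as its own control. Value is the maximum % change from control in APD at 95% repolarization, with the concentration where it occurred; both values given if a biphasic response (>20% reversal) occurred.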

[12] = organism: Canis familiaris; experiment: In vitro electrophysiological evaluation in canine cardiac Purkinje fibres reported as % change for action potential duration at 0.1-30 uM concentration range; assay type: functional, Canis lupus familiaris, Purkinje fiber; how it was run: as §2
[13] = organism: Canis familiaris; experiment: In vitro electrophysiological evaluation in canine cardiac Purkinje fibres reported as % change for action potential duration at 1-100 uM concentration range; assay type: functional, Canis lupus familiaris, Purkinje fiber; how it was run: as §2
[14] = organism: Canis familiaris; experiment: (§4) In vitro electrophysiological evaluation in canine cardiac Purkinje fibres reported as % change for action potential duration at 0.1-100 uM concentration range; assay type: functional, Canis lupus familiaris, Purkinje fiber; how it was run: as §2
[15] = organism: Canis familiaris; experiment: as §4; assay type: functional, Canis lupus familiaris, Purkinje fiber; how it was run: as §2; remark: listed apart in the source
[16] = organism: Canis familiaris; experiment: In vitro electrophysiological activity in canine cardiac Purkinje fibres given as maximum % change for action potential duration at 100 uM concentration; assay type: functional, Canis lupus familiaris, Purkinje fiber; how it was run: as §3
[17] = organism: Canis familiaris; experiment: In vitro electrophysiological activity in canine cardiac Purkinje fibres given as maximum % change for action potential duration at 10 uM concentration; assay type: functional, Canis lupus familiaris, Purkinje fiber; how it was run: as §3
[18] = organism: Canis familiaris; experiment: In vitro electrophysiological activity in canine cardiac Purkinje fibres given as maximum % change for action potential duration at 95% repolarization at 1 uM concentration; assay type: functional, Canis lupus familiaris, Purkinje fiber; how it was run: as §3
[19] = organism: Canis familiaris; experiment: In vitro electrophysiological activity in canine cardiac Purkinje fibres given as maximum % change for action potential duration t 100 uM concentration; assay type: functional, Canis lupus familiaris, Purkinje fiber; how it was run: as §3

SMILES: Cl.Clc1ccc(CCCC2CC3CCN2CC3)cc1 (centres undefined)
- FRP [1]: 25%
- FRP [2]: 25%
- Vmax [3]: -10%
- Vmax [4]: -13% and < 10%
- Vmax [5]: -23%
- Vmax [6]: < 10%
- CT [7]: <10%
- CT [8]: <10%
- Vmax [9]: < 10%
- Vmax [10]: < 10%
- APD95 [11]: 13%
- APD95 [12]: 30%
- APD95 [13]: -20%
- APD95 [14]: 21% and 12%
- APD95 [15]: 2%
- APD95 [16]: 21%
- APD95 [17]: 30% and 12%
- APD95 [18]: 40%
- APD95 [19]: -20%

Source: ChEMBL document CHEMBL1123566, “Synthesis and cardiac electrophysiological activity of 2- and 3-[(substituted phenyl)alkyl]quinuclidines. Structure-activity relationships” (1987)
